# High-throughput results deposited in PubChem BioAssay by Johns Hopkins Ion Channel Center.
# TRPC4 act: opens the mouse TRPC4 cation channel; Q9QUQ5; HEK293 TRPC4beta/mu-opioid, Fluo4 calcium fluorescence; hits give high values; B-score at 10 µM; 310,000 tested, 0.49% active;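 active means B-score above 5 SD of library B-scores, and initial fluorescence ratio not above library mean plus 5 SD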;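 further: positive B-score marks a calcium rise read as TRPC4 activation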
#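 system = HEK293 cells stably co-expressing mouse TRPC4beta and mu-opioid receptor | schedule = Fluo4 dye loading 45 min at room temperature, 110 s recording | measure = B-scored integrated calcium fluorescence ratio | signal = Fluo4 calcium-sensitive dye fluorescence, kinetic, 1 Hz baseline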
# TRPC6 activator: activators of mouse TRPC6 channel. HEK293-TRPC6 membrane potential dye fluorescence; hits give high values. Q61143. B-score at 10 µM. 310,000 tested, 0.13% active. AID 2550;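 active means B-score of the integrated fluorescence ratio above library mean plus 3 SD, and starting fluorescence ratio within library mean plus 5 SD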;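 further: higher score means more depolarization so channel activation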
# TRPC6 inh: mouse TRPC6 channel inhibition; Q61143; HEK293-TRPC6, membrane potential dye, ACh-evoked depolarization; hits give low values; B-score at 10 µM; 310,000 tested, 1.1% active; AID 2553;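 active means B-score under library mean minus 3 SD, initial fluorescence not abnormally high, positive integrated signal ratio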;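 further: B-score derived from integrated fluorescence ratio over the kinetic read; more negative B-score means stronger inhibition of depolarization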
# TRPC4 potent: allosteric potentiators of mouse TRPC4 channel; Q9QUQ5; HEK293 TRPC4beta/mu-opioid, DAMGO EC20, Fluo-4 Ca2+ flux; hits give high values; B-score at 10 µM; 310,000 tested, 0.42% active; AID 2227;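 active means B-score of calcium response area above 5 SD of library B-scores, with initial fluorescence ratio within 5 SD of library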;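 further: B-score of integrated fluorescence ratio over time as area under calcium response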
# TRPC4 block: TRPC4 (mouse) channel inhibition; Q9QUQ5; AID 2247; HEK293 TRPC4beta/mu-opioid, DAMGO-evoked Fluo4 calcium flux; hits give low values; B-score at 10 µM; 300,000 tested, 0.39% active;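 active means B-score over 3 SD under the library average, no early fluorescence shift, positive overall ratio signal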
#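 material = TRPC4beta/mu-opioid receptor HEK293 cell line | probe or stimulus = sequential submaximal and maximal DAMGO stimulation | compound dosing = one concentration per compound | measured by = Fluo4 Ca2+ flux fluorescence | evaluation = integrated fluorescence ratio relative to baseline, converted to per-well B score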
# * = called active by the depositor; i = inactive. This is a sample that favours compounds with a hit; in the whole collection about 2.3% have one here.
SMILES,TRPC4 act,TRPC6 activator,TRPC6 inh,TRPC4 potent,TRPC4 block
COc1ccc2c(C)c(CCC(=O)NCCCN3CCCC3=O)c(=O)oc2c1C,i,i,i,i,-6*
CC[C@H](NC(=O)c1c(C)c(-c2ccccc2)nc2ccccc12)c1ccccc1,i,13.2*,i,i,i
OC(CNCCc1ccc(C(F)(F)F)cc1)COc1ccc2ccccc2c1 (configuration not stated),i,i,i,24*,i
O=C1NC(c2ccccc2)Nc2c1sc(=S)n2-c1ccccc1 (configuration not stated),i,i,i,i,i
CCOC(=O)C1(Cc2ccccc2)CCN(Cc2cccn2-c2nccs2)CC1,46*,i,i,i,i
Cc1onc(-c2c(F)cccc2Cl)c1C(=O)N1CCN(c2ncc(Br)cn2)CC1,86*,i,i,i,i
COc1ccc(C)cc1NC(=O)c1cc(S(=O)(=O)N2CCOCC2)cn1C,i,i,i,i,i
Cc1ccc(NS(=O)(=O)c2ccc(N3CCN(c4ccc(O)cc4)CC3)c([N+](=O)[O-])c2)c(C)c1,i,i,i,26*,i
S=C(NCCc1ccccc1)Nc1ccc(Br)cn1,i,i,i,11*,i
Cc1nc(Cl)sc1C(=O)Nc1cccc(Cl)c1C,i,i,i,i,i
CCCN1C(=O)/C(=C/c2c(N3CCNC(=O)C3CC(=O)OCC)nc3c(C)cccn3c2=O)SC1=S (configuration not stated),i,27.1*,i,i,i
CCC(C(=O)NCc1cccnc1)n1nc(C)n2c(cc3occc32)c1=O (configuration not stated),i,i,i,i,i
COc1ccc(C)cc1Nc1nc(N)c2cc(OC)c(OC)cc2n1,i,i,i,i,i
COc1ccc(/C=C/C(=O)c2cccc(-n3cnnn3)c2)cc1O,i,i,i,i,i
N#Cc1c(-c2cccs2)nc(SCc2ccc(Cl)cc2)[nH]c1=O,i,i,i,15*,-7*
Cc1cnc(NC(=O)CSC(=S)N2CCOCC2)s1,i,i,i,i,i
CN1CCc2c(C#N)c(N3CCOCC3)nc(NCC3CCCO3)c2C1 (configuration not stated),i,i,i,i,i
CCN1CCC(CNCc2cn(-c3ccc(OC)cc3)nc2-c2ccccc2Cl)C1 (configuration not stated),i,i,i,i,i
CCOC(=O)c1sc2nc(N3CCOCC3)c3c(c2c1N)CCN(C)C3,i,i,-6.98*,i,i
OCCNCc1cc(Br)ccc1OCc1ccc(F)cc1,i,i,i,i,-6*
CC1=C(C(=O)NCc2ccccc2)C(c2cc(Br)cc(Br)c2OC(C)C)NC(=O)N1 (configuration not stated),i,i,i,17*,i
CCN(CC)C(=O)COc1coc(CN2CCN(c3ccccc3)CC2)cc1=O,i,i,i,i,i
COC(=O)c1ccc(S(=O)(=O)N2CCN(C)CC2)n1C,i,i,i,i,i
CCOC(=O)CC1C(=O)NCCN1c1nc2ccc(C)cn2c(=O)c1/C=C1\SC(=S)N(CC(C)C)C1=O (configuration not stated),i,i,i,i,i
CCN1CCN(c2ccc(S(=O)(=O)N3CCCCC3)cc2NC(=O)c2cccc(F)c2)CC1,i,i,i,17*,i
SMILES,TRPC4 act,TRPC6 activator,TRPC6 inh,TRPC4 potent,TRPC4 block
O=C(NCCCN1CCN(c2cccc(Cl)c2)CC1)C1CCC(=O)N1Cc1ccccc1Cl (configuration not stated),i,i,i,i,-6*
CCN(c1nc(N)c(C(=O)N=C(N)N)nc1Cl)C(C)C,100*,i,i,i,i
CCCN1CCC(NC(=O)Nc2ccc(F)cc2F)CC1,43*,i,i,i,i
COc1ccc2ccccc2c1CNC(C)c1ccccc1 (configuration not stated),i,i,i,i,i
CCN1CCCC1CNS(=O)(=O)c1c(C)cc(C)cc1C (configuration not stated),86*,i,i,i,i
c1ccc(Cn2c(CN3CCCC3)nc3ccccc32)cc1,i,i,i,i,-7*
C/[N+]([O-])=C\c1cccc(OCCN2CCN(c3ncc(C(F)(F)F)cc3Cl)CC2)c1,i,i,i,12*,i
COCCNc1nc(-c2ccccc2)nc2ccccc12,i,i,i,i,-5*
CC(=O)N1N=C(N)SC1(C)C,i,i,i,i,i
O=C(Nc1ccncc1)Nc1ccc(Cl)cc1,i,i,i,i,i
Cc1cc(C(=O)NCc2csc(-c3ccccc3)n2)no1,i,i,i,i,i
COc1ccc(CN2CCCC(C(=O)c3cccc(C(F)(F)F)c3)C2)cc1O (configuration not stated),62*,i,i,i,-8*
O=S(=O)(Nc1ccc(S(=O)(=O)Nc2cccc3ccccc23)cc1)c1ccccc1,i,i,i,15*,i
CC1CN(C(=O)c2ccc(-c3ccccc3Cl)o2)CC(C)O1 (configuration not stated),i,i,i,i,i
CN1CCc2c1nc1ccccc1c2N (tested in a mixture with another compound),i,i,i,i,i
CCCCN(C)CCNC(=S)Nc1ccc2nc(N3CCN(CC)CC3)cc(C)c2c1,i,i,i,16*,i
Cc1ncc(C[n+]2csc(CCOC(=O)CC34CC5CC(CC(C5)C3)C4)c2C)c(N)n1,i,i,i,i,i
Cc1cccc(NC(=O)[C@@H]2CCCN2C(=O)OC(C)(C)C)c1,i,i,i,i,i
CCOC(=O)N1CCN(S(=O)(=O)N2CCCC(C(=O)NCCc3ccc(OCC)c(OCC)c3)C2)CC1 (configuration not stated),i,i,i,i,i
CCCn1c(C2CCCN2c2nc(-c3ccc(C)cc3)cs2)nc2ccccc21 (configuration not stated),46*,i,i,i,i
COc1ccc(C2=NS(=O)(=O)N(C)C(C(=O)NCc3cccs3)=C2)cc1OC,i,i,i,i,i
O=C(O)c1cn(-c2ccc(F)cc2)c2cc(Cl)c(F)cc2c1=O,i,i,i,i,i
COC(=O)c1ccc(N2CCN(C)CC2)c(NC(=O)COc2ccccc2)c1,120*,i,i,i,i
CN(C(=O)COC(=O)CCCN1C(=O)c2cccc3cccc(c23)C1=O)C1CCS(=O)(=O)C1 (configuration not stated),i,i,i,i,i
CCOC(=O)C1(Cc2ccccc2)CCN(Cc2cccn2-c2cccnc2)CC1,45*,i,i,i,i
